The source of these data is ChEMBL document CHEMBL1687824, “Overexpression of patA and patB, which encode ABC transporters, is associated with fluoroquinolone resistance in clinical isolates of Streptococcus pneumoniae” (2011).

Converted amounts (≈) assume the structure as drawn.

Test [1] relates to Streptococcus pneumoniae. The experiment in a line: Antibacterial activity against Streptococcus pneumoniae M45B overexpressing patA, patB and inactivated patB with single mutation by standardized agar doubling dilution method. The test is classed as functional. In outline: (§1)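 MICs were determined by agar doubling dilution following BSAC guidelines, with no efflux inhibitor. Strains were grown in brain heart infusion broth for 24 h at 37°C in 5% CO2. Species identity was confirmed by Gram stain, optochin sensitivity and capsule test. Control strain R6 was tested alongside.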

Test [2] deals with Streptococcus pneumoniae. The experiment in a line: Antibacterial activity against Streptococcus pneumoniae M86B overexpressing patA, patB and inactivated patB with single mutation by standardized agar doubling dilution method in presence of 20 ug/ml reserpine efflux pump inhibitor. In kind it is functional. In outline: (§2)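 MICs were determined by BSAC agar doubling dilution in the presence of reserpine at 20 μg/ml. Strains were grown in BHI broth for 24 h at 37°C in 5% CO2, with R6 as control. Synergy was defined as an MIC drop of ≥2 dilutions with the inhibitor.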

In test [3] the test system is Streptococcus pneumoniae. The experiment in a line: Antibacterial activity against dye-resistant Streptococcus pneumoniae M55 DR overexpressing patA, patB by standardized agar doubling dilution method in presence of 50 uM sodium orthovanadate efflux pump inhibitor. In kind it is functional. The method in brief: (§3)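 MIC by agar doubling dilution following BSAC guidelines. Strains grown in brain heart infusion broth 24 h at 37°C in 5% CO2. Where an efflux pump inhibitor applies, MIC redetermined with reserpine at 20 μg/ml or sodium orthovanadate at 50 μM. Synergy taken as a fall in MIC of ≥2 dilutions with inhibitor present. Dye resistance defined relative to R6 (both dyes ≥2 dilutions higher).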

Test [4] concerns Streptococcus pneumoniae. The experiment in a line: Antibacterial activity against Streptococcus pneumoniae M317 overexpressing patA, patB and inactivated patB with single mutation by standardized agar doubling dilution method in presence of 50 uM sodium orthovanadate efflux pump inhibitor. In kind it is functional. The method in brief:
(§4)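 MICs were determined by BSAC agar doubling dilution in the presence of sodium orthovanadate at 50 μM. Cultures were grown in BHI broth for 24 h at 37°C in 5% CO2, with R6 as control. Synergy was defined as an MIC reduction of ≥2 dilutions with the inhibitor present.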

Test [5] concerns Streptococcus pneumoniae. Kind of test: Antibacterial activity against dye-resistant Streptococcus pneumoniae M55 DR overexpressing patA, patB by standardized agar doubling dilution method in presence of 20 ug/ml reserpine efflux pump inhibitor. The test is classed as functional. In outline:
as §3

For test [6], the system named is Streptococcus pneumoniae. The experiment in a line: Antibacterial activity against wild type Streptococcus pneumoniae R6 by standardized agar doubling dilution method. In kind it is functional. In outline:
as §3

Test [7] has as its system Streptococcus pneumoniae. The experiment in a line: Antibacterial activity against dye-resistant Streptococcus pneumoniae M46 DR overexpressing patA, patB by standardized agar doubling dilution method in presence of 50 uM sodium orthovanadate efflux pump inhibitor. The test is classed as functional. In outline:
as §4

The test system of test [8] is Streptococcus pneumoniae. The experiment in a line: Antibacterial activity against Streptococcus pneumoniae M86A overexpressing patA, patB and inactivated patA with single mutation by standardized agar doubling dilution method in presence of 50 uM sodium orthovanadate efflux pump inhibitor. The test is classed as functional. In outline:
as §4

The subject of test [9] is Streptococcus pneumoniae. The experiment in a line: Antibacterial activity against dye-resistant Streptococcus pneumoniae M46 DR overexpressing patA, patB by standardized agar doubling dilution method in presence of 20 ug/ml reserpine efflux pump inhibitor. In kind it is functional. The method in brief: as §2
For test [10], the system named is Streptococcus pneumoniae. Kind of test: Antibacterial activity against fluoroquinolone, dye-susceptible Streptococcus pneumoniae M295 S overexpressing patA, patB by standardized agar doubling dilution method in presence of 20 ug/ml reserpine efflux pump inhibitor. In kind it is functional. In outline: as §3
The subject of test [11] is Streptococcus pneumoniae. The experiment in a line: Antibacterial activity against Streptococcus pneumoniae M55B overexpressing patA, patB and inactivated patB with single mutation by standardized agar doubling dilution method in presence of 50 uM sodium orthovanadate efflux pump inhibitor. In kind it is functional. The method in brief: as §4
The subject of test [12] is Streptococcus pneumoniae. Kind of test: Antibacterial activity against Streptococcus pneumoniae M86A overexpressing patA, patB and inactivated patA with single mutation by standardized agar doubling dilution method in presence of 20 ug/ml reserpine efflux pump inhibitor. The test is classed as functional. In outline:
as §2

Test [13] has as its system Streptococcus pneumoniae. The experiment in a line: Antibacterial activity against fluoroquinolone-resistant Streptococcus pneumoniae by standardized agar doubling dilution method in presence of 50 uM sodium orthovanadate efflux pump inhibitor. In kind it is functional. In outline:
as §3

Test [14] concerns Streptococcus pneumoniae. The experiment in a line: Antibacterial activity against Streptococcus pneumoniae M50A overexpressing patA, patB and inactivated patA with single mutation by standardized agar doubling dilution method. In kind it is functional. The method in brief: as §1
For test [15], the system named is Streptococcus pneumoniae. The experiment in a line: Antibacterial activity against wild type Streptococcus pneumoniae M3 NCTC 7466 type 2 by standardized agar doubling dilution method in presence of 20 ug/ml reserpine efflux pump inhibitor. The test is classed as functional. In outline: as §3
Test [16] deals with Streptococcus pneumoniae. Kind of test: Antibacterial activity against wild-type Streptococcus pneumoniae R6 by standardized agar doubling dilution method in presence of 20 ug/ml reserpine efflux pump inhibitor.
Test [17] has as its system Streptococcus pneumoniae. Kind of test: Antibacterial activity against Streptococcus pneumoniae M86B overexpressing patA, patB and inactivated patB with single mutation by standardized agar doubling dilution method in presence of 50 uM sodium orthovanadate efflux pump inhibitor. The test is classed as functional. The method in brief: as §4
For test [18], the system named is Streptococcus pneumoniae. Kind of test: Antibacterial activity against wild type Streptococcus pneumoniae M4 NCTC 7465 type 1 by standardized agar doubling dilution method in presence of 20 ug/ml reserpine efflux pump inhibitor. In kind it is functional. In outline: as §3
Test [19] has as its system Streptococcus pneumoniae. The experiment in a line: Antibacterial activity against fluoroquinolone, dye-resistant Streptococcus pneumoniae M87 overexpressing patA, patB by standardized agar doubling dilution method in presence of 20 ug/ml reserpine efflux pump inhibitor. In kind it is functional. The method in brief: as §3
Test [20] concerns Streptococcus pneumoniae. Kind of test: Antibacterial activity against Streptococcus pneumoniae M307 overexpressing patA, patB and inactivated patB with single mutation by standardized agar doubling dilution method. The test is classed as functional. The method in brief: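 MICs determined by BSAC standardized agar doubling dilution. Strains were grown in brain heart infusion broth for 24 h at 37°C in 5% CO2. Inhibitor arms had reserpine at 20 μg/ml or sodium orthovanadate at 50 μM in the agar. Mutants were made by transforming magellan2 insertion amplimers into clinical isolates and selecting on spectinomycin 100 mg/liter, with a no-DNA spontaneous-mutation control.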

For test [21], the system named is Streptococcus pneumoniae. The experiment in a line: Antibacterial activity against wild type Streptococcus pneumoniae M4 NCTC 7465 type 1 by standardized agar doubling dilution method. In kind it is functional. In outline:
as §3

The test system of test [22] is Streptococcus pneumoniae. The experiment in a line: Antibacterial activity against Streptococcus pneumoniae M87A overexpressing patA, patB and inactivated patA with single mutation by standardized agar doubling dilution method. In kind it is functional. In outline: as §1
Test [23] relates to Streptococcus pneumoniae. The experiment in a line: Antibacterial activity against fluoroquinolone, dye-resistant Streptococcus pneumoniae M86 overexpressing patA, patB by standardized agar doubling dilution method in presence of 50 uM sodium orthovanadate efflux pump inhibitor. In kind it is functional. In outline: as §3
Test [24] has as its system Streptococcus pneumoniae. Kind of test: Antibacterial activity against wild-type Streptococcus pneumoniae R6 by standardized agar doubling dilution method.
The subject of test [25] is Streptococcus pneumoniae. Kind of test: Antibacterial activity against wild type Streptococcus pneumoniae R6 by standardized agar doubling dilution method in presence of 20 ug/ml reserpine efflux pump inhibitor. The test is classed as functional. The method in brief:
as §3

Test [26] has as its system Streptococcus pneumoniae. Kind of test: Antibacterial activity against fluoroquinolone, dye-resistant Streptococcus pneumoniae M86 overexpressing patA, patB by standardized agar doubling dilution method in presence of 20 ug/ml reserpine efflux pump inhibitor. In kind it is functional. The method in brief:
as §3

Test [27] relates to Streptococcus pneumoniae. The experiment in a line: Antibacterial activity against Streptococcus pneumoniae M316 overexpressing patA, patB and inactivated patA with single mutation by standardized agar doubling dilution method. The test is classed as functional. The method in brief:
as §1

Test [28] relates to Streptococcus pneumoniae. Kind of test: Antibacterial activity against fluoroquinolone, dye-resistant Streptococcus pneumoniae M296 overexpressing patA, patB by standardized agar doubling dilution method in presence of 20 ug/ml reserpine efflux pump inhibitor. The test is classed as functional. In outline:
as §3

`CC[n+]1c(-c2ccccc2)c2cc(N)ccc2c2ccc(N)cc21.[Br-]` [HOMIDIUM BROMIDE]: the MIC (commonly the smallest concentration in the dilution series that meets the test's criterion for growth inhibition) was found to be 0.5 µg/mL in test [1]; 0.5 µg/mL in test [2]; 1 µg/mL in [3]; 0.5 µg/mL in test [4]; 0.5 µg/mL in test [5]; 1 µg/mL in test [6]. Moreover, the MIC in test [7] worked out at 1 µg/mL; in test [8], 0.5 µg/mL; in test [9], 0.5 µg/mL; in test [10] it was 0.25 µg/mL; in test [11], 0.5 µg/mL; in test [12], 0.5 µg/mL. The minimum inhibitory concentration (MIC) stood at 0.5 µg/mL in test [14]; 0.5 µg/mL in test [15]; 0.25 µg/mL in test [16]; 0.5 µg/mL in test [17]; 0.3 µg/mL in [18]; 0.5 µg/mL in test [19]. Besides, the MIC was 2 µg/mL in test [20]; 2 µg/mL in [21]; 0.5 µg/mL in test [22]; 0.5 µg/mL in [23]; 1 µg/mL in test [24]; 0.3 µg/mL in test [25]. In addition, the minimum inhibitory concentration (MIC) came to 0.5 µg/mL in [26], 0.25 µg/mL in test [27] and 0.5 µg/mL in test [28]. Further, in test [13], the MIC90 (in general, an inhibitory concentration at the 90% level, which refers to growth in some studies and to a panel of isolates in others) worked out at 0.5 µg/mL.

As to `O=C(O)c1cn(C2CC2)c2cc(N3CCNCC3)c(F)cc2c1=O` [CIPROFLOXACIN], the MIC in test [1] was 1 µg/mL (≈ 3.02 µM); in test [4], 8 µg/mL; in [11], 2 µg/mL; in test [14] it was 4 µg/mL (≈ 12.1 µM); in test [19] it was 8 µg/mL; in test [20], 8 µg/mL (≈ 24.1 µM). Moreover, the minimal inhibitory concentration (MIC) was determined as 1 µg/mL (≈ 3.02 µM) in [21], 8 µg/mL (≈ 24.1 µM) in test [22] and 8 µg/mL (≈ 24.1 µM) in test [27]. Besides, the MIC90 in [13] stood at 2 µg/mL.
